According to ChEMBL document CHEMBL4130566, “χ-Space Screening of Dermorphin-Based Tetrapeptides through Use of Constrained Arylazepinone and Quinolinone Scaffolds” (ACS Med Chem Lett, 2017):
Square brackets hold non-standard residues; d marks the D form. Peptide text beside a SMILES is read from it.

Assays:
[1] = target: T1, Delta-type opioid receptor (Mus musculus, UniProt P32300); experiment: Displacement of [125I]-Deltorphin II from mouse FLAG-tagged delta-type opioid receptor expressed in HEK293 cell membranes after 60 mins by gamma counting analysis
T1 sequence (P32300 whole entry): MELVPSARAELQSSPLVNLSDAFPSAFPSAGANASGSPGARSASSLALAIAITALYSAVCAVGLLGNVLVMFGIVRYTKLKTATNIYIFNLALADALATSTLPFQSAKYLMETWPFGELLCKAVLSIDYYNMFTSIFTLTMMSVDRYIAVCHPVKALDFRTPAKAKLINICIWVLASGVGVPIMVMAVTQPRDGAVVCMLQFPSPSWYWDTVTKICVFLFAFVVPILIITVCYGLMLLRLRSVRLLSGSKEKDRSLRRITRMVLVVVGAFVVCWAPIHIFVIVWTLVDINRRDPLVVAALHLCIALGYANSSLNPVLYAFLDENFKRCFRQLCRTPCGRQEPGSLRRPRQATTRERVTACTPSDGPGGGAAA
Method in brief: (§1)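 Competitive radioligand displacement binding in HEK293 cells expressing MOP or DOP. The MOP-selective tracer is [125I]-DAMGO and the DOP-selective tracer is [125I]-Deltorphin II. Values are reported as IC50.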

[2] = target: T1, Delta-type opioid receptor; experiment: Agonist activity at delta-type opioid receptor in mouse vas deferens assessed as inhibition of electrically stimulated contractions; type: functional
Method in brief: (§2)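 Guinea pig ileum (GPI) serves as the MOP-representative tissue and mouse vas deferens (MVD) as the DOP-representative tissue. Values are reported as IC50.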

Mu-type opioid receptor [3] = target: Mu-type opioid receptor (Mus musculus, UniProt P42866); experiment: Displacement of [125I]-DAMGO from mouse FLAG-tagged Mu-type opioid receptor expressed in HEK293 cell membranes after 60 mins by gamma counting analysis; method in brief: as §1
Mu-type opioid receptor (Mus musculus, UniProt P42866), sequence (P42866 whole entry): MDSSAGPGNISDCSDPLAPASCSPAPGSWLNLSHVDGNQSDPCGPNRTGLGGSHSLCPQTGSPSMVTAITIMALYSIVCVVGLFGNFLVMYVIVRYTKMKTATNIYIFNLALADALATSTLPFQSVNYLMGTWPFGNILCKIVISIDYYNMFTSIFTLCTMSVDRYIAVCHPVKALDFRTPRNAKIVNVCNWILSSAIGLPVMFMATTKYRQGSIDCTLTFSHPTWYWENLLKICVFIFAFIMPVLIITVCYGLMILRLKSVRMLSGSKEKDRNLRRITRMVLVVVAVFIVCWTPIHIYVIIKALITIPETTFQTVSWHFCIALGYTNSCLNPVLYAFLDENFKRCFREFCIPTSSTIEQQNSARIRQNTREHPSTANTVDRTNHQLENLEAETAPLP

Mus musculus = organism: Mus musculus; experiment: Selectivity ratio of IC50 for mouse FLAG-tagged delta-type opioid receptor expressed in HEK293 cell membranes to IC50 for mouse FLAG-tagged Mu-type opioid receptor expressed in HEK293 cell membranes; type: cell-based
[4] = target: Mu-type opioid receptor (Cavia porcellus) (UniProt P97266); experiment: (§3) Agonist activity at mu-opioid receptor in guinea pig ileum assessed as inhibition of electrically induced contractions; type: functional; method in brief: as §2
Mu-type opioid receptor (Cavia porcellus), sequence (P97266 whole entry): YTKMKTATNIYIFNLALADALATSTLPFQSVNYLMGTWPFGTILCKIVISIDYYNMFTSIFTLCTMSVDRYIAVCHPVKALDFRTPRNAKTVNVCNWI

Mu-type opioid receptor [5] = target: T2, Mu-type opioid receptor (Cavia porcellus, UniProt P97266); experiment: as §3; type: functional; method in brief: as §2
T2 sequence (P97266 whole entry): as above

[6] = target: Mu-type opioid receptor (Cavia porcellus) (UniProt P97266); experiment: Antagonist activity at mu-opioid receptor in guinea pig ileum assessed as inhibition of TAPP-induced reduction in electrically stimulated contractions; type: functional
[7] = target: Delta-type opioid receptor (Mus musculus) (UniProt P32300); experiment: Antagonist activity at delta-type opioid receptor in mouse vas deferens assessed as inhibition of DPDPE-induced electrically stimulated contractions; type: functional
Delta-type opioid receptor (Mus musculus), sequence (P32300 whole entry): as the sequence (P32300 whole entry) above

[8] = target: T3, Delta-type opioid receptor (Rattus norvegicus, UniProt P33533); experiment: Displacement of [3H][Ile5,6]-deltorphin II from delta-type opioid receptor in Sprague-Dawley rat brain membranes; type: cell membranes, Membrane
T3 sequence (P33533 whole entry): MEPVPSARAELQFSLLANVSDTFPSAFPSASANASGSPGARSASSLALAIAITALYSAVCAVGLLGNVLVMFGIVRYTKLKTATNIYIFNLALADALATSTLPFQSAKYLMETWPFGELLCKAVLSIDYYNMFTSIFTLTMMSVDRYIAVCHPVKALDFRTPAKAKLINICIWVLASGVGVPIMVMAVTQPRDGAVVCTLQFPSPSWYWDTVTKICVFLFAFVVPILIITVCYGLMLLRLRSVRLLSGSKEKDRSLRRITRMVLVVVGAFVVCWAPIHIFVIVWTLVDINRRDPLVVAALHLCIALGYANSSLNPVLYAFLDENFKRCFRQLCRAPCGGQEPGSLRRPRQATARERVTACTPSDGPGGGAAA

Mu-type opioid receptor [9] = target: T4, Mu-type opioid receptor (Rattus norvegicus, UniProt P33535); experiment: Displacement of [3H]naloxone from Mu-type opioid receptor in Sprague-Dawley rat brain membranes; type: cell membranes, Membrane
T4 sequence (P33535 whole entry): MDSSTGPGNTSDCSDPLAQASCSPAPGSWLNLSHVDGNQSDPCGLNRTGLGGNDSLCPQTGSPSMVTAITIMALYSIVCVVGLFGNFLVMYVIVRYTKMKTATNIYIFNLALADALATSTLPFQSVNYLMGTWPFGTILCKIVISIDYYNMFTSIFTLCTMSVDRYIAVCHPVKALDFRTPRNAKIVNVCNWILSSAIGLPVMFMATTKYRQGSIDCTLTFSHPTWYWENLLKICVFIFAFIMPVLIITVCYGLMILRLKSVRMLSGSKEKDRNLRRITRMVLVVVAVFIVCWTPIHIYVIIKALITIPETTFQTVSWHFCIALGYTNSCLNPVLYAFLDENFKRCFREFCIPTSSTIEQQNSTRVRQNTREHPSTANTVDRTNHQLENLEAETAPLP

[10] = target: T1, Delta-type opioid receptor; experiment: Agonist activity at delta-type opioid receptor in ICR mouse vas deferens assessed as […] of electrically stimulated contractions after 3 mins post dose; type: functional
Mu-type opioid receptor [11] = target: T4, Mu-type opioid receptor; experiment: Displacement of [3H]-CTOP from Mu-type opioid receptor in Sprague-Dawley rat brain homogenate after 180 mins by scintillation counting
[12] = target: T3, Delta-type opioid receptor; experiment: Displacement of [H][p-ClPhe4]-DPDPE from delta-type opioid receptor in Sprague-Dawley rat brain homogenates after 180 mins by scintillation counting
Mu-type opioid receptor [13] = target: T2, Mu-type opioid receptor; experiment: Agonist activity at mu-opioid receptor in Hartley guinea pig ileum assessed as inhibition of electrically induced contractions after 3 mins post dose; type: functional; method in brief: as §2
Mu-type opioid receptor [14] = target: Mu-type opioid receptor (Homo sapiens, UniProt P35372); experiment: Binding affinity to Mu-type opioid receptor (unknown origin)
Mu-type opioid receptor (Homo sapiens, UniProt P35372), sequence (P35372 whole entry): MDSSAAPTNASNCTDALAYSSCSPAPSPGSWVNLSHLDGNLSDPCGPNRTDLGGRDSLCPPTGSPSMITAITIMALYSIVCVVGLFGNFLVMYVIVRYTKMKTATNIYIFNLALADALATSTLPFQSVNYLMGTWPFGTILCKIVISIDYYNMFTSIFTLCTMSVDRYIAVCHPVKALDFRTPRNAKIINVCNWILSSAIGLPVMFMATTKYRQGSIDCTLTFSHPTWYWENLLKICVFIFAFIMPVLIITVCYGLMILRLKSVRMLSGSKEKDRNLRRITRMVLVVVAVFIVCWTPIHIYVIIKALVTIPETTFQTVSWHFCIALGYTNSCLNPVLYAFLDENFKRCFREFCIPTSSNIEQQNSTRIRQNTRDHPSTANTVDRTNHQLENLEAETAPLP

[15] = target: Delta-type opioid receptor (Homo sapiens, UniProt P41143); experiment: Binding affinity to delta-type opioid receptor (unknown origin)
Delta-type opioid receptor (Homo sapiens, UniProt P41143), sequence (P41143 whole entry): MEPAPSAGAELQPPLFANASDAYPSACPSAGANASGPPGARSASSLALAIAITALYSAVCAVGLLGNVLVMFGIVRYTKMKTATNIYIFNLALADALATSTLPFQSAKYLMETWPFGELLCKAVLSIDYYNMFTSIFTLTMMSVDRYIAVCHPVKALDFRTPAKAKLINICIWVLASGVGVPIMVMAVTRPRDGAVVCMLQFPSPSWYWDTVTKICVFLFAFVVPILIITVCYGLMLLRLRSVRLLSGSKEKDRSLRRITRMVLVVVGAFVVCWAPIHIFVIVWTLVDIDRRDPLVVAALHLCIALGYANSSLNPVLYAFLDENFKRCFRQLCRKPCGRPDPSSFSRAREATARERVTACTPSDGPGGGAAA

Row | Compound | IC50 [1] [nM] | IC50 [2] [nM] | IC50 (Mu-type opioid receptor [3]) [nM] | Ratio IC50 (Mus musculus) | IC50 (Mu-type opioid receptor [5]) [nM] | also measured
1 | Cc1cc(O)cc(C)c1C[C@H](N)C(=O)N[C@H](CCCNC(=N)N)C(=O)N[C@H]1Cc2ccc(Br)cc2CN(CC(N)=O)C1=O | 60.7 | 8.51 | 0.76 | 80 | – | IC25 [4]: 22 nM
2 | Cc1cc(O)cc(C)c1C[C@H](N)C(=O)N[C@H](CCCNC(=N)N)C(=O)N[C@H]1Cc2ccc3ccccc3c2CN(CC(N)=O)C1=O | 153 | 114 | 2.19 | 70 | 21.4 | –
3 | Cc1cc(O)cc(C)c1C[C@H](N)C(=O)N[C@H](C)C(=O)N[C@H]1Cc2cc3ccccc3cc2CN(CC(N)=O)C1=O | – | – | – | – | – | Ke [6]: 5.53 nM; Ke [7]: 360 nM
4 | Cc1cc(O)cc(C)c1C[C@H](N)C(=O)N[C@H](C)C(=O)N[C@H]1Cc2ccc3ccccc3c2CN(CC(N)=O)C1=O | 167 | – | 1.78 | 94 | – | Ke [6]: 2.88 nM; Ke [7]: 306 nM
5 | Cc1cc(O)cc(C)c1C[C@H](N)C(=O)N[C@H](CCCNC(=N)N)C(=O)N[C@H]1Cc2ccccc2N(CC(N)=O)C1=O | 630 | 90.5 | 1.62 | 389 | – | IC35 [4]: 33.7 nM
6 | C[C@@H](NC(=O)[C@@H](N)Cc1ccc(O)cc1)C(=O)N[C@H]1Cc2ccccc2CN(CC(N)=O)C1=O | – | 47.1 | – | – | 50.4 | IC50 [8]: 15.8 nM; IC50 (Mu-type opioid receptor [9]): 34.4 nM
7 | Cc1cc(O)cc(C)c1C[C@H](N)C(=O)N[C@H](CCCNC(=N)N)C(=O)N[C@H]1Cc2c(ccc3ccccc23)CN(CC(N)=O)C1=O | 1 | 1.42 | 0.33 | 3 | 0.252 | –
8 | C[C@@H](NC(=O)[C@@H](N)Cc1ccc(O)cc1)C(=O)N[C@@H](Cc1ccccc1)C(=O)NCC(=O)N[C@@H](Cc1ccc(O)cc1)C(=O)N1CCC[C@H]1C(=O)N[C@@H](CO)C(N)=O [DERMORPHIN] | – | – | – | – | 1.06 | –
9 | C[C@@H](NC(=O)[C@@H](N)Cc1ccc(O)cc1)C(=O)N[C@@H](Cc1ccccc1)C(=O)NCC(N)=O (H-Y[dA]FG-NH2) | – | – | – | – | – | IC50 [10]: 263 nM; IC50 (Mu-type opioid receptor [11]): 36.7 nM; IC50 [12]: 1250 nM; IC50 (Mu-type opioid receptor [13]): 35 nM
10 | Cc1cc(O)cc(C)c1C[C@H](N)C(=O)N[C@H](CCCN=C(N)N)C(=O)N[C@H]1Cc2ccccc2CN(CC(N)=O)C1=O | – | – | – | – | – | Ki (Mu-type opioid receptor [14]): 0.15 nM; Ki [15]: 0.6 nM
11 | Cc1cc(O)cc(C)c1C[C@H](N)C(=O)N(C)[C@H](C)C(=O)N[C@H]1Cc2c(ccc3ccccc23)CN(CC(N)=O)C1=O | 1.47 | 1.09 | 0.35 | 4 | 0.43 | –
12 | Cc1cc(O)cc(C)c1C[C@H](N)C(=O)N[C@H](C)C(=O)N[C@H]1Cc2c(ccc3ccccc23)CN(CC(N)=O)C1=O | 2.07 | 0.86 | 0.39 | 5 | 1.13 | –
